ChEMBL document CHEMBL4706681, “New 2-Pyrazoline and Hydrazone Derivatives as Potent and Selective Monoamine Oxidase A Inhibitors” (J Med Chem, 2021)
Activity calls are given as the source filed them. No cut-off for these calls is given here.

Experiments:
[1] = Permeability of compound in PBS/EtOH buffer (70:30) at 25 ug/ml incubated for 16 hrs by UV plate reader based PAMPA-BBB
[2] = Ex vivo inhibition of MAOA in CD1 mouse brain homogenates assessed as assessed as inhibition of 5-HT deamination by measuring 5-HIAA metabolite levels at 30 mg/kg, po administered as single acute dose via gavage and measured after 1 hr by HPLC analysis (reference value: 0.28 +/- 0.011 ug/g); format: functional
[3] = target: T1, Amine oxidase [flavin-containing] A (Homo sapiens, UniProt P21397); test: Inhibition of recombinant human MAO-A expressed in baculovirus infected BTI insect cells using p-tyramine as substrate incubated for 30 mins by Amplex red reagent based fluorescence analysis
T1 sequence (P21397 whole entry): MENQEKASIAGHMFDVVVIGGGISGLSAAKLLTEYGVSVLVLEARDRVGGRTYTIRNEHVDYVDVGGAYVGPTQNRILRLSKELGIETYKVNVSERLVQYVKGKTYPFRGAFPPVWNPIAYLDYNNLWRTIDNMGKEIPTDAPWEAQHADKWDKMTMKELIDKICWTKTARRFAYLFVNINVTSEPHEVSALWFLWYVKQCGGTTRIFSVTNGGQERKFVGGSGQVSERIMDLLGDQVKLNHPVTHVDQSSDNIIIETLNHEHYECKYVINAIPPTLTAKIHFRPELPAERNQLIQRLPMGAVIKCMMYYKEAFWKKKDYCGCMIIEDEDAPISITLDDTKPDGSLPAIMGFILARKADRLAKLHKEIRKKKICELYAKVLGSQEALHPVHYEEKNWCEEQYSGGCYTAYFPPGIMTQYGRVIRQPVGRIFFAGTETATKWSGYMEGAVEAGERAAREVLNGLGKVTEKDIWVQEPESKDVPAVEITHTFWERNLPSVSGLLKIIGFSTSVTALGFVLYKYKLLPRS

[4] = Ex vivo inhibition of MAOA in CD1 mouse brain homogenates assessed as 5-HT levels at 30 mg/kg, po administered as single acute dose via gavage and measured after 1 hr by ELISA kit method (reference value: 0.80 +/- 0.006 ug/g); format: functional
[5] = target: T2, Amine oxidase [flavin-containing] B (Homo sapiens, UniProt P27338); test: Inhibition of recombinant human MAO-B expressed in baculovirus infected BTI insect cells using p-tyramine as substrate incubated for 30 mins by Amplex red reagent based fluorescence analysis; format: cell-based
T2 sequence (P27338 whole entry): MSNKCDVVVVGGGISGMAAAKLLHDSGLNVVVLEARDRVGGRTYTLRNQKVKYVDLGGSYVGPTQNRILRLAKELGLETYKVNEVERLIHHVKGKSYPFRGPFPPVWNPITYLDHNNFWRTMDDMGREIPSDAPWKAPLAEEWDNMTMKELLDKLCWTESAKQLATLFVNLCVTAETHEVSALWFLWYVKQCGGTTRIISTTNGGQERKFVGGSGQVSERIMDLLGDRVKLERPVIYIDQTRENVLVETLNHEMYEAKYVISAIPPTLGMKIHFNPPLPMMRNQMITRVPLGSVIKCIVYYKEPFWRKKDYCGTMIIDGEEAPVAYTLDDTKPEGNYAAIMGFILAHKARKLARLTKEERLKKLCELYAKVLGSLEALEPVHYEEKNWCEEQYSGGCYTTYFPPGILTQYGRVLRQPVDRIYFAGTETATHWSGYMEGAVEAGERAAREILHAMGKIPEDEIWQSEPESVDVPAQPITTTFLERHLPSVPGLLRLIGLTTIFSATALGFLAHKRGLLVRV

Mus musculus [6] = test: Antidepressant-like activity in CD1 mouse assessed as reduction in immobility time at 30 mg/kg, po administered via gavage as single dose measured after 1 hr by Porsolt-forced swim test; format: functional, organism-based
[7] = Effect on locomotor activity in CD1 mouse assessed as total distance traveled at 20 mg/kg, po administered via gavage for 7 days by open field test; format: ADME, organism-based; details: in vivo, 168 h, time 7 day
In short: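 Each mouse placed in the centre of a 50 × 50 × 30 cm black box and video-tracked; total distance travelled over 5 min; n = 8–10.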

[8] = Ex vivo inhibition of MAOA in CD1 mouse brain homogenates assessed as inhibition of 5-HT deamination by measuring 5-HIAA metabolite levels at 20 mg/kg, po administered as single acute dose via gavage and measured after 1 hr by HPLC analysis (reference value: 0.28 +/- 0.011 ug/g); format: functional
[9] = Ex vivo inhibition of MAOA in CD1 mouse brain homogenates assessed as dopamine levels at 20 mg/kg, po administered as single acute dose via gavage and measured after 1 hr by ELISA kit method (reference value: 7.08 +/- 0.58 ug/g); format: functional
Mus musculus [10] = test: Antidepressant-like activity in CD1 mouse assessed as reduction in immobility time at 20 mg/kg, po administered via gavage as single dose measured after 1 hr by Porsolt-forced swim test; format: functional, organism-based
[11] = Ex vivo inhibition of MAOA in CD1 mouse brain homogenates assessed as MAOA level at 20 mg/kg, po administered administered as single acute dose via gavage and measured after 1 hr by monoamine oxidase assay (reference value: 0.40 +/- 0.012 nmol/min/mg); format: functional
[12] = Ex vivo inhibition of MAOA in CD1 mouse brain homogenates assessed as inhibition of 5-HT deamination by measuring 5-HIAA metabolite levels at 20 mg/kg, po administered as subchronic dose via gavage for 7 days and measured 1 hr post last dose by HPLC analysis (reference value: 0.18 +/- 0.01 ug/g); format: functional; details: time 7 day
[13] = Ex vivo inhibition of MAOA in CD1 mouse brain homogenates assessed as MAOA level at 20 mg/kg, po administered as subchronic dose via gavage for 7 days and measured 1 hr post last dose by monoamine oxidase assay (reference value: 0.40 +/- 0.005 nmol/min/mg); format: functional; details: time 7 day
Mus musculus [14] = test: Antidepressant-like activity in CD1 mouse assessed as reduction in immobility time at 10 mg/kg, po administered as subchronic dose via gavage for 7 days and measured 1 h post last dose by Porsolt-forced swim test; format: functional, organism-based; details: time 7.0 day
In short: (§1)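 Male albino CD-1 mice (20–25 g), 12 h light/dark, food and water ad libitum. Dosed by oral gavage once daily for 7 days in 200 μL 0.5% CMC; vehicle-only controls. […] Forced swim test run 1 h after the last dose. Immobility scored every 60 s over 6 min; n = 8–12.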

Mus musculus [15] = test: Antidepressant-like activity in CD1 mouse assessed as reduction in immobility time at 20 mg/kg, po via gavage administered as […] dose for 7 days and measured 1 h post last dose by Porsolt-forced swim test; format: functional, organism-based; details: time 7.0 day
[16] = Ex vivo inhibition of MAOA in CD1 mouse brain homogenates assessed as 5-HT levels at 20 mg/kg, po administered as single acute dose via gavage and measured after 1 hr by ELISA kit method (reference value: 0.80 +/- 0.006 ug/g); format: functional
Mus musculus [17] = test: Antidepressant-like activity in po dosed CD1 mouse assessed as maximum efficacy administered as subchronic dose gavage for 7 days and measured 1 h post last dose by Porsolt-forced swim test; format: functional; details: time 7 day; in short: as §1

In the case of COc1ccc(C2=NN(C(=O)Cn3c(=O)oc4ccc(C)cc43)C(c3cccc(OC)c3OC)C2)cc1 (configuration not stated), the Papp at 16 h, 25 ug/ml [1] is reported as 8.05 ×10⁻⁶ cm/s, the Activity [2] is reported as 0.35 µg/g and the Ki [3] is reported as 0.009 µM. For the same compound, the Activity [4] was 1.1 µg/g, the Ki [5] was 655 µM and the Activity (Mus musculus [6]) was “Active”.

In the case of O=C(NCCN1CCOCC1)c1ccc(Cl)cc1 [MOCLOBEMIDE], the Activity [7] is reported as “Non-Toxic”, the Activity [8] is reported as 0.32 µg/g and the Activity [9] is reported as 7.1 µg/g. The Activity (Mus musculus [10]) was “Active”, the Activity [11] was 0.35 nmol/min/mg and the Activity [12] was 0.23 µg/g. The Activity [13] was 0.33 nmol/min/mg, the Activity (Mus musculus [14]) was “Active” and the Activity (Mus musculus [15]) was “Active”. For the same compound, the Activity [16] was 0.83 µg/g and the Emax (Mus musculus [17]) was 20 mg/kg.
